Measurements published in ChEMBL document CHEMBL2034830, “Pyrazole[3,4-e][1,4]thiazepin-7-one derivatives as a novel class of Farnesoid X Receptor (FXR) agonists” (Bioorg Med Chem, 2012).
pEC50: −log10 of the molar value. The source made the active and inactive calls. The calls are words filed in the database; no cut-off is given here.

Columns and labels:
[1] = molecular target: T1, Bile acid receptor (Homo sapiens) (UniProt Q96RI1); test: Agonist activity at human GST-tagged FXR ligand binding domain assessed as recruitment of Src-1 peptide […] by AlphaScreen assay relative to 10 uM of CDCA
T1 sequence (whole entry): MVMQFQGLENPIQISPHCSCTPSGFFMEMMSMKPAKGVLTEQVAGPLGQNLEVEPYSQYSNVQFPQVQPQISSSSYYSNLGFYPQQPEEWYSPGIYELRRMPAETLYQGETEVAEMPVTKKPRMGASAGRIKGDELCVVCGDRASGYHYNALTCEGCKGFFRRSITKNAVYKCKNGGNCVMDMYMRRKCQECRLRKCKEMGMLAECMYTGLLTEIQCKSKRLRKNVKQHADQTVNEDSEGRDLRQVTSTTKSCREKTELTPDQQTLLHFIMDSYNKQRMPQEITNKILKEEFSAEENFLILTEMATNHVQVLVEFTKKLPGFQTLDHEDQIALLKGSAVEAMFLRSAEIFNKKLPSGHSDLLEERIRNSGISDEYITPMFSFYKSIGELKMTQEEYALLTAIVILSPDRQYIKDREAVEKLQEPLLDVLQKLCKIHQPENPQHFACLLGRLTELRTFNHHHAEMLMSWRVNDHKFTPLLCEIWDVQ

Bile acid receptor = molecular target: T2, Bile acid receptor (Homo sapiens, UniProt Q96RI1); test: Agonist activity at human GST-tagged FXR ligand binding domain assessed as recruitment of Src-1 peptide […] by AlphaScreen assay; conditions: for pEC50: read-out: EC50
T2 sequence (Q96RI1 whole entry): T1 sequence (whole entry)

[2] = molecular target: T1, Bile acid receptor (Homo sapiens); test: Induction of FXR-mediated down-regulation of Cyp7alpha1 gene in human HepG2 cells after 18 hrs by qRT-PCR analysis; format: cell-based
Method in brief: (§1)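 HepG2 cells were stimulated for 18 h with increasing compound concentrations. Total RNA was random reverse-transcribed, and 10 ng template was run in SYBR Green real-time PCR with 0.3 μM of each primer. Cycling was 95 °C 3 min, then 45 cycles of 95 °C 10 s and 60 °C 30 s, in triplicate. Expression is given as ΔCT against an endogenous control, and relative expression as ΔΔCT.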

[3] = molecular target: T1, Bile acid receptor (Homo sapiens); test: Induction of FXR-mediated upregulation of Ostbeta gene in human HepG2 cells after 18 hrs by qRT-PCR analysis relative to obeticholic acid; format: cell-based; method in brief: as §1
[4] = molecular target: T1, Bile acid receptor (Homo sapiens); test: Induction of FXR-mediated upregulation of Bsep gene in human HepG2 cells after 18 hrs by qRT-PCR analysis; format: cell-based; method in brief: as §1

Row | Efficacy [1] | pEC50 (Bile acid receptor) | Structure (SMILES) | other results
1 | 24% | 6.00 | Cc1ccccc1-n1nc(C)c2c1NC(=O)[C@H](C)S[C@@H]2c1ccc(-c2ccccc2)cc1 (racemic) | –
2 | 50% | 5.96 | COc1ccccc1-c1ccc([C@H]2S[C@@H](C)C(=O)Nc3c2c(C)nn3-c2ccccc2C)cc1 (racemic) | –
3 | 38% | 5.92 | COc1ccc(-c2ccc([C@H]3S[C@@H](C)C(=O)Nc4c3c(C)nn4-c3ccccc3C)cc2)cc1 (racemic) | –
4 | 40% | 5.46 | Cc1ccccc1-n1nc(C)c2c1NC(=O)[C@H](C)S[C@@H]2c1ccc(-c2ccoc2)cc1 (racemic) | –
5 | 85% | 5.59 | Cc1ccccc1-n1nc(C)c2c1NC(=O)[C@H](C)S[C@@H]2c1ccc(-c2cccs2)cc1 (racemic) | –
6 | 17% | 5.82 | Cc1ccccc1-n1nc(C)c2c1NC(=O)[C@H](C)S[C@@H]2c1ccc(-c2cc3ccccc3o2)cc1 (racemic) | –
7 | 118% | 5.89 | Cc1ccccc1-n1nc(C)c2c1NC(=O)[C@H](C)S[C@@H]2c1ccc(Oc2ccccc2)cc1 (racemic) | –
8 | 120% | 5.77 | COc1cccc(Oc2ccc([C@H]3S[C@@H](C)C(=O)Nc4c3c(C)nn4-c3ccccc3C)cc2)c1 (racemic) | –
9 | 22% | 5.62 | Cc1cccc(-n2nc(C)c3c2NC(=O)[C@H](C)S[C@@H]3c2ccc(Oc3ccccc3)cc2)c1 (racemic) | –
10 | 11% | 5.47 | Cc1ccc(-n2nc(C)c3c2NC(=O)[C@H](C)S[C@@H]3c2ccc(Oc3ccccc3)cc2)cc1 (racemic) | –

Continued, molecule first:

Row | Structure (SMILES) | Efficacy [1] | pEC50 (Bile acid receptor) | other results
11 | COc1ccc(C2SC(C)C(=O)Nc3c2c(C)nn3-c2ccccc2C)c(OC)c1 (configuration not stated) | 63% | 4.98 | –
12 | Cc1nn(-c2ccccc2F)c2c1C(c1ccc(Oc3ccccc3)cc1)SC(C)C(=O)N2 (mixture of isomers) | 72% | 5.41 | –
13 | Cc1nn(-c2ccccc2Cl)c2c1C(c1ccc(Oc3ccccc3)cc1)SC(C)C(=O)N2 (mixture of isomers) | 57% | 5.57 | –
14 | Cc1nn(-c2ccccc2Br)c2c1C(c1ccc(Oc3ccccc3)cc1)SC(C)C(=O)N2 (mixture of isomers) | 84% | 5.74 | –
15 | COc1cccc(-c2ccc([C@H]3S[C@@H](C)C(=O)Nc4c3c(C)nn4-c3ccccc3C)cc2)c1 (racemic) | 41% | 5.74 | –
16 | CCOc1cccc(-c2ccc([C@H]3S[C@@H](C)C(=O)Nc4c3c(C)nn4-c3ccccc3C)cc2)c1 (racemic) | 13% | 5.46 | –
17 | COC(=O)c1cccc(-c2ccc([C@H]3S[C@@H](C)C(=O)Nc4c3c(C)nn4-c3ccccc3C)cc2)c1 (racemic) | – | – | EC50 (Bile acid receptor): Not Active
18 | COC(=O)c1ccc(-c2ccc([C@H]3S[C@@H](C)C(=O)Nc4c3c(C)nn4-c3ccccc3C)cc2)cc1 (racemic) | – | – | EC50 (Bile acid receptor): Not Active
19 | Cc1ccccc1-n1nc(C)c2c1NC(=O)[C@H](C)S[C@@H]2c1ccc(-c2ccco2)cc1 (racemic) | 32% | 5.44 | –
20 | Cc1ccccc1-n1nc(C)c2c1NC(=O)[C@H](C)S[C@@H]2c1ccc(-c2cccc(C(=O)O)c2)cc1 (racemic) | – | – | EC50 (Bile acid receptor): Not Active
21 | Cc1ccccc1-n1nc(C)c2c1NC(=O)[C@H](C)S[C@@H]2c1ccc(-c2ccc(C(=O)O)cc2)cc1 (racemic) | – | – | EC50 (Bile acid receptor): Not Active
22 | Cc1ccccc1-n1nc(C)c2c1NC(=O)[C@H](C)S[C@@H]2c1ccc(/C=C/c2ccccc2)cc1 (racemic) | – | – | EC50 (Bile acid receptor): Not Active
23 | Cc1ccccc1-n1nc(C)c2c1NC(=O)[C@H](C)S[C@@H]2c1ccc(-c2ccsc2)cc1 (racemic) | 68% | 5.85 | –
24 | COc1ccccc1Oc1ccc([C@H]2S[C@@H](C)C(=O)Nc3c2c(C)nn3-c2ccccc2C)cc1 (racemic) | 240% | 5.77 | Activity [2]: Dose-dependent effect; Activity [3]: Active; Activity [4]: inactive
25 | COc1ccc(Oc2ccc([C@H]3S[C@@H](C)C(=O)Nc4c3c(C)nn4-c3ccccc3C)cc2)cc1 (racemic) | 70% | 5.66 | –
26 | Cc1ccccc1-n1nc(C)c2c1NC(=O)[C@H](C)S[C@@H]2c1ccc(Oc2ccccc2C(=O)O)cc1 (racemic) | – | – | EC50 (Bile acid receptor): Not Active
27 | Cc1ccccc1-n1nc(C)c2c1NC(=O)[C@H](C)S[C@@H]2c1ccc(Oc2cccc(C(=O)O)c2)cc1 (racemic) | – | – | EC50 (Bile acid receptor): Not Active
28 | Cc1ccccc1-n1nc(C)c2c1NC(=O)[C@H](C)S[C@@H]2c1ccc(Oc2ccc(C(=O)O)cc2)cc1 (racemic) | – | – | EC50 (Bile acid receptor): Not Active
29 | Cc1ccccc1-n1nc(C)c2c1NC(=O)[C@H](C)S[C@@H]2c1ccc(OCc2ccccc2)cc1 (racemic) | – | – | EC50 (Bile acid receptor): Not Active
30 | COc1cc([C@H]2S[C@@H](C)C(=O)Nc3c2c(C)nn3-c2ccccc2C)ccc1Oc1ccccc1 (racemic) | 130% | 5.72 | –
31 | CCc1ccccc1-n1nc(C)c2c1NC(=O)[C@H](C)S[C@@H]2c1ccc(Oc2ccccc2)cc1 (racemic) | 190% | 5.96 | Activity [2]: Dose-dependent effect; Activity [3]: Active; Activity [4]: Dose-dependent effect
32 | CCCc1ccccc1-n1nc(C)c2c1NC(=O)[C@H](C)S[C@@H]2c1ccc(Oc2ccccc2)cc1 (racemic) | 240% | 5.96 | Activity [2]: Dose-dependent effect; Activity [3]: Active; Activity [4]: inactive
33 | Cc1nn(-c2ccccc2C(C)C)c2c1[C@@H](c1ccc(Oc3ccccc3)cc1)S[C@@H](C)C(=O)N2 (racemic) | 174% | 5.72 | –
34 | Cc1nn(-c2ccccc2C(F)(F)F)c2c1C(c1ccc(Oc3ccccc3)cc1)SC(C)C(=O)N2 (racemic) | 50% | 5.70 | –
35 | Cc1nn(-c2ccccc2I)c2c1C(c1ccc(Oc3ccccc3)cc1)SC(C)C(=O)N2 (racemic) | 130% | 5.89 | –
36 | COc1ccccc1-n1nc(C)c2c1NC(=O)[C@H](C)S[C@@H]2c1ccc(Oc2ccccc2)cc1 (racemic) | 37% | 5.48 | –
